Screens as filed in PubChem BioAssay.
Most compounds without a hit are left out; they make up all but 2% or so of the library.
FXN GAA850 act: FXN promoter activators, primary screen, cell-based, luciferase luminescence, HEK293 lucGAA850. activation, % at 6 µM. AID 540364, 2011. HEK293 lucGAA850 FXN promoter luciferase reporter, 24 h; percent of 10 µM SAHA response. 360,000 tested, 0.56% active;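 active means activation above the average of all compounds screened plus 3 SD, cutoff fixed separately per campaign, cut at about 7.5% in these data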
T cell modulator: modulators of CD8 T cell-vesicle binding, primary screen, mouse 2C CD8+ T cells, flow cytometry; 2C CD8+ T cell-vesicle binding; stronger effect = lower value; response (vesicle binding), % at 7 µM; 330,000 tested, 0.068% active; AID 2052, 2009;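 active means response, share of CD8 T cells binding vesicles, and their 90th percentile fluorescence all below set limits, cut at about 80% in these data, passing the limit was not always enough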;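 further: values below 100% mean blocked vesicle binding to the CD8+ T cells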
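Assay system – 2C mouse CD8+ T cells · Also added – QL9-loaded Drosophila micro-vesicles · Timing – Cell–vesicle co-incubation 1.5 h at 37 °C, staining 20 min on ice · Signal – flow cytometry of vesicle-bound cells · Measure – percent CD8+ FL2 mean versus row control · Controls – Peptide-free naked vesicles (low) and QL9 vesicles with 0.7% DMSO vehicle (high)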
NR2E3 ag-1: NR2E3 agonists in two-hybrid cells, primary screen, cell-based, luminescence, CHO-S, Gal4-NCOR/VP16-NR2E3; Photoreceptor-specific nuclear receptor (Homo sapiens), Q9Y5X4; luciferase; inhibition of corepressor binding, % at 3.98 µM; 360,000 tested, 0.35% active;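 active means inhibition above the mean of all tested compounds plus 3 SD, cut at about 70% in these data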;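 further: higher means lower luciferase signal from less NR2E3 corepressor binding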
Target sequence (Q9Y5X4 whole entry, looked up, the tested form may be a part): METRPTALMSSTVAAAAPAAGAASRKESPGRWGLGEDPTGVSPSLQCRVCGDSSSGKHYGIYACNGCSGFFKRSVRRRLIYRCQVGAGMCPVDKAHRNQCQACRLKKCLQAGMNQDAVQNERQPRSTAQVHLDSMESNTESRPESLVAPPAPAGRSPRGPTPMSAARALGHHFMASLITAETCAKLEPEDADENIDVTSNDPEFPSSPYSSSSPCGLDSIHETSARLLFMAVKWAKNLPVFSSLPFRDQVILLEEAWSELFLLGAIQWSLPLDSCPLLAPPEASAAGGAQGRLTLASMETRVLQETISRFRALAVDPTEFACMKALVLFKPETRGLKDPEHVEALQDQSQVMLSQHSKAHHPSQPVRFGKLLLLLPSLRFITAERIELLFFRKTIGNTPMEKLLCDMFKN
Myeloid diff 2: induction of myeloid progenitor differentiation, primary screen, cell-based, flow cytometry, MLPCN library | ER-HoxA9 myeloid progenitors, lysozyme-GFP differentiation | calls only at 10 µM | 360,000 tested, 1% active | AID 624256, 2012;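 active means normalized GFP-positive differentiation at or above the plate's own cutoff, the solvent-only control mean plus 3 SD; inconclusive means no clear call, values can overlap the other calls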;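 further: cells exposed to compound for four days before flow analysis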
NR2E3 ag-2: inhibitors of NR2E3-RetCOR corepressor binding, primary screen, NR2E3 agonist project, biochemical, TR-FRET, GST-NR2E3, biotin-RetCOR; Photoreceptor-specific nuclear receptor (Homo sapiens), Q9Y5X4; 1536-well; inhibition of corepressor binding, % at 4.78 µM; 320,000 tested, 0.12% active; AID 2300, 2010;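 active means percent inhibition above the cutoff of mean plus 3 SD of all tested compounds, set per screening campaign, cut at about 20% in these data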
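Test system: GST-NR2E3 and biotin-RetCOR proteins | Quantity: 1.35 nM GST-tagged NR2E3 final | Medium: Tris pH 7.5 | Also added: 7 nM biotin-RetCOR | Dosing: Compound at 4.8 µM, single dose | Timing: 5 h at 4 °C | Detection: Time-resolved FRET | Read-out basis: Percent inhibition | Benchmarks: Biotin wells as high control, 0.6% DMSO wells as low control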
Large screens that a line does not name were inactive.

c1ccc2c(c1)[nH]c1c(N3CCC4(CC3)OCCO4)ncnc12	none
CC(=O)N1CCc2cc(S(=O)(=O)NCCC3=CCCCC3)ccc21	NR2E3 ag-1 81
COc1ccc(C(CNC(=O)c2cccc(S(=O)(=O)Nc3cccc(C)c3)c2)N2CCOCC2)cc1 (stereo not given)	none (no result: Myeloid diff 2)
CC(C)(C)c1cc(C(=O)Nc2cccnc2)cc(C(=O)Nc2cccnc2)c1	none
CCCNC(=O)CNC(=O)c1ccc(C#N)cc1	none (no result: NR2E3 ag-2)
O=C(O)c1cc(-c2ccc(/C=C3/SC(=S)N(Cc4ccccc4)C3=O)o2)ccc1Cl	Myeloid diff 2 active (no result: T cell modulator, NR2E3 ag-2)
N#C/C(=C\c1ccc(-c2ccc(C(=O)O)cc2)o1)c1nc2ccccc2[nH]1	Myeloid diff 2 active (no result: T cell modulator, NR2E3 ag-2)
COc1ccccc1Cn1c(=S)[nH]c2cc(C(=O)N3CCC(C(N)=O)CC3)ccc2c1=O	Myeloid diff 2 active
Cc1cc(C(F)(F)F)c(C#N)c(SCC(=O)Nc2nc3ccccc3s2)n1	Myeloid diff 2 active
Cc1ccc(S(=O)(=O)Nc2ccc(N3CCN(C)CC3)nc2)cc1	Myeloid diff 2 active
O=C(CO)c1c[nH]c2ccccc12	none (no result: T cell modulator, NR2E3 ag-2)
O=S(=O)(NCC1CC1)c1cccc(S(=O)(=O)N2CCCC2)c1	Myeloid diff 2 active
Cc1cc(C(=O)OCC(=O)c2ccc(Br)s2)c(C)o1	none (no result: FXN GAA850 act, NR2E3 ag-1, Myeloid diff 2)
CCOC(=O)c1c(O)c2cc(Cl)ccc2n(CC)c1=O	T cell modulator 58
CCOC(=O)N1CCN(S(=O)(=O)c2c(C(=O)N3CCCCC3)c(C)n(C)c2C)CC1	Myeloid diff 2 active
O=C(NC1CCCc2c1cnn2-c1ccccc1F)c1ccccn1 (stereo not given)	none
C=CCNc1nc(NCc2ccc(N(C)C)cc2)c2sc(-c3ccccc3)cc2n1	Myeloid diff 2 active (no result: T cell modulator, NR2E3 ag-2)
CC(C)CCN1C(=O)CSCC1(C)C(=O)Nc1ccc2c(c1)OCCO2 (stereo not given)	none (no result: FXN GAA850 act, T cell modulator, NR2E3 ag-1, NR2E3 ag-2)
CCOc1ccc2nc(NCCNC(=O)CC)c(C#N)cc2c1	Myeloid diff 2 active
O=C(CCC1CCCCC1)NCCS(=O)(=O)N1CCN(c2ccccc2)CC1	none
CSc1ccc(Cl)c(C(=O)Nc2cc(S(=O)(=O)N3CCOCC3)ccc2N2CCOCC2)c1	none (no result: NR2E3 ag-2)
COC(=O)C[C@@H]1CC[C@@H](NC(C)=O)[C@@H](CO)O1	none (no result: FXN GAA850 act, T cell modulator, NR2E3 ag-1, NR2E3 ag-2)
O=C(Nc1cc(S(=O)(=O)Nc2ccccc2Cl)ccc1O)c1sc2cc(Cl)ccc2c1Cl	Myeloid diff 2 active
O=C(NC(=S)NNC(=O)c1cnccn1)c1ccc(Cl)cc1	Myeloid diff 2 active
O=C(Nc1ccc2c(c1)OCCO2)C(c1ccncc1)n1c(=O)c(-c2cc3ccccc3[nH]2)nc2ccccc21 (stereo not given)	Myeloid diff 2 active (no result: FXN GAA850 act, T cell modulator, NR2E3 ag-1, NR2E3 ag-2)
COc1ccc(S(=O)(=O)N(C)CC(=O)NCc2ccco2)cc1Cl	Myeloid diff 2 active
O=C(O)c1ccc(-c2noc(-c3ccccc3F)n2)cc1	none (no result: T cell modulator)
CCCN1CCC(=O)N([C@H](CSc2ccc(Br)cc2)Cc2ccccc2)CC1	Myeloid diff 2 active (no result: T cell modulator)
CC(C)[C@H](NC(=O)C1(c2ccccc2)CCN(C(=O)OC(C)(C)C)CC1)C(=O)O	Myeloid diff 2 active
C=CCn1c(SCC(=O)Nc2ccc(F)cc2F)nc2c([nH]c3ccccc32)c1=O	none
CC1C(=O)N(Cc2cn(CCC3OCCCO3)nn2)CCS(=O)(=O)N1Cc1ccc(-c2cccc(CO)c2)cc1 (stereo not given)	none (no result: T cell modulator, NR2E3 ag-2)
CN1CCN(c2ccc(NS(=O)(=O)c3ccc(Cl)cc3)cn2)CC1	Myeloid diff 2 active
COc1ccc(CNC(=O)C[C@@H]2CC[C@@H](NS(=O)(=O)c3cccc(OC)c3)[C@@H](CO)O2)cc1	none (no result: FXN GAA850 act, T cell modulator, NR2E3 ag-1, NR2E3 ag-2)
Cn1nc(-c2ccccc2)c(CSc2ccccc2Cl)c1Cl	Myeloid diff 2 active
N=C1c2ccccc2CN1NC(=O)CC12CC3CC(CC(C3)C1)C2	Myeloid diff 2 active
COc1ccc(N2CC(C(=O)Nc3nnc(SCC(=O)Nc4ccc(NC(C)=O)cc4)s3)CC2=O)cc1 (stereo not given)	none (no result: T cell modulator, NR2E3 ag-2)
Cc1ccc(C(=O)OCC(=O)N(Cc2ccccc2)C(C)C)cc1C	none (no result: NR2E3 ag-2)
CN(C)c1ccc(/C=C/c2ccncc2)cc1	Myeloid diff 2 active (no result: T cell modulator, NR2E3 ag-2)
